Read-outs that look alike come from different tables or passages of the source. One block for each molecule: values may come before it.
Key:
[1] = target: T1, human 2N4R tau (Homo sapiens, UniProt P10636); conditions: near physiological buffer conditions and tau concentrations ref 9; cited from earlier work
[2] = Dye aggregation; format: physicochemical; conditions: for slope of double log plot of monomer versus dimer concentration / dissociation equilibrium constant for dimerization (Kdim): assembly buffer; for dissociation equilibrium constant for dimerization (Kdim): 1 h at 37°C, mean ± S.D.
[3] = target: T1, human 2N4R tau; test: Filter trap assay for ODS-induced fibrillization of tau; format: biochemical
[4] = test system: sarkosyl-insoluble tau in organotypic slices from JNPL3 transgenic mice (human tau P301L); test: Organotypic slice culture, sarkosyl-insoluble tau; format: cell-based
Method in brief: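 Cortex/hippocampus of postnatal day-10 JNPL3 mice cut at 400 μm and cultured on membrane inserts 14 days (25% serum). One hemisphere given test compound (0.1 nM–1 μM) for 7 days; contralateral hemisphere given 0.008% DMSO. RIPA extracts equalised for protein, incubated in 1% sarkosyl, spun at 100,000g. Pellet immunoblotted with CP27. Densitometry n = 3, normalised to vehicle; Student's t test.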

[5] = test system: organotypic slices from JNPL3 transgenic mice; test: Organotypic slice culture, cleaved PARP1 and α-tubulin levels; format: cell-based; conditions: seven days
[6] = test system: cell culture models; conditions: cell culture models ref 21, 26, 25; cited from earlier work
[7] = target: T1, human 2N4R tau; conditions: electron microscopy assay format

T1 sequence (P10636 1-441 isoform P10636-8): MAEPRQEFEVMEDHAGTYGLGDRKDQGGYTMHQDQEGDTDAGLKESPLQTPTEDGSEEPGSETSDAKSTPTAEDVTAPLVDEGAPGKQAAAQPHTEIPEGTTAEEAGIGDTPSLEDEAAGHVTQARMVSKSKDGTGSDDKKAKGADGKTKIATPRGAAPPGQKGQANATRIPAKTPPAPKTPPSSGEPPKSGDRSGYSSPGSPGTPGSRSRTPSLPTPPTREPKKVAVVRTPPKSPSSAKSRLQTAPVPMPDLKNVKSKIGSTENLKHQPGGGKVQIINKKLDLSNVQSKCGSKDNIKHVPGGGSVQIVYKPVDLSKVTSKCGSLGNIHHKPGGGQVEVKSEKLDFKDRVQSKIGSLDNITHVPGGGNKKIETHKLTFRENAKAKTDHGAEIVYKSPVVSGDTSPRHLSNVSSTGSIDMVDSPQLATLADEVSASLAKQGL

Compound: CCC(/C=C1\Sc2ccc(OC)cc2N1CCO)=C\c1sc2ccc(OC)cc2[n+]1CCO.[I-] [Compound 1]
IC50 [1]: submicromolar

slope of double log plot of monomer versus dimer concentration [2]: 1.7 ± 0.1
dissociation equilibrium constant for dimerization (Kdim) [2]: 0.68 ± 0.04 µM
Compound: CCN1/C(=C/C=C/C=C/C=C/c2sc3ccccc3[n+]2CC)Sc2ccccc21.[I-] [Compound 5]

inhibitory activity ([3]; at the highest concentration tested): essentially no inhibitory activity
Compound: CCN1/C(=C/C=C/c2oc3ccccc3[n+]2CC)Oc2ccccc21.[I-] [Compound 6]

Compound: CCN1/C(=C/C=C/C2=[N+](CC)c3ccccc3C2(C)C)C(C)(C)c2ccccc21.[I-] [Compound 8]
dimerization ([2]; any concentration tested up to 96 μM): did not dimerize

reduction of inhibitory potency ([3]; 9 (three-carbon N-alkyl) versus 8 (two-carbon)): ~ 3 fold
Compound: CCCN1/C(=C/C=C/C2=[N+](CCC)c3ccccc3C2(C)C)C(C)(C)c2ccccc21.[I-] [Compound 9]

inhibitory activity ([3]; at up to 10 μM concentration): completely eliminated activity
Compound: CCCCCCN1/C(=C/C=C/c2sc3ccccc3[n+]2CCCCCC)Sc2ccccc21.[I-] [Compound 10]

decrease of IC50 by methyl meso substituent ([3]; 11 versus hydrogen meso compound): 3 fold
IC50 ([3]; IC50, filter trap assay): ~300 nM
slope of double log plot of monomer versus dimer concentration [2]: 2.3 ± 0.1
dissociation equilibrium constant for dimerization (Kdim) [2]: 20.9 ± 0.7 µM
concentration for dimerization relative to 1 ([2]; higher than 1 under identical conditions): 10.0 ± 0.2 fold
levels of α-tubulin ([5]; 1 nM): unchanged
levels of α-tubulin ([5]; 1 μM): depletion of α-tubulin
levels of cleaved PARP1 ([5]; any tested concentration): did not increase
Compound: CCN1/C(=C/C(C)=C/c2sc3ccccc3[n+]2CC)Sc2ccccc21.[I-] [Compound 11, 3,3’-diethyl-9-methylthiacarbocyanine iodide]
effect on tau aggregation ([4]; 100 nM, seven days): Inhibitory activity was lost
effect on tau aggregation ([4]; 300 nM and above, seven days): tau aggregation was induced
tau aggregation relative to DMSO vehicle alone ([4]; 1 – 10 nM, seven days): ~ 50%
lowest media concentration inhibiting tau aggregation ([4]; organotypic slices): 1 nM
concentration initiating apoptosis and collapse of the microtubule cytoskeleton [6]: > 300 nM

inhibitory activity ([3]; at up to 10 μM concentration): completely lost
slope of double log plot of monomer versus dimer concentration [2]: 1.8 ± 0.1
dissociation equilibrium constant for dimerization (Kdim) [2]: 7.5 ± 0.4 µM
Compound: CC(/C=C1\Sc2ccccc2N1CCCS(=O)(=O)[O-])=C\c1sc2ccccc2[n+]1CCCS(=O)(=O)[O-].CC[n+]1ccccc1 [Compound 12]

Compound: CN(C)c1ccc2nc3ccc(N(C)C)cc3[s+]c2c1.[Cl-] [Methylene blue, 3,7-bis(dimethylamino)phenothiazin-5-ium chloride]
behaviour as antagonist [7]: partial antagonist

From publication PMC2745078 (Journal of medicinal chemistry, 2009)
